Measured values from ChEMBL document CHEMBL3875153, “Design and synthesis of isatin/triazole conjugates that induce apoptosis and inhibit migration of MGC-803 cells” (Eur J Med Chem, 2016).
Active and inactive are the calls of the source. The rule behind the calls is not given here.

Key:
[1] = Cell cycle arrest in human MGC803 cells assessed as accumulation at G0/G1 phase at 5 uM after 24 hrs by propidium iodide staining based flow cytometry (reference value: 54.77%); assay type: functional; conditions: MGC-803
MGC-803 [2] = assay: Induction of morphological changes in human MGC803 cells assessed as cell rounding up at 5 to 20 uM after 24 hrs by Hoechst 33258 staining based confocal microscopic analysis; assay type: functional
Summary of the method: (§1)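 MGC-803 cells grown on glass slides to about 70% confluence, treated 24 h at 0, 5, 10, 20 µM. PBS-washed, stained 20 min in dark with 10 µg/mL Hoechst 33258 containing 0.1% Triton X-100, washed, mounted, imaged by laser scanning confocal microscopy. Cell morphology also viewed by inverted microscope.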

MGC-803 [3] = assay: Induction of morphological changes in human MGC803 cells assessed as cell debris at 5 to 20 uM after 24 hrs by Hoechst 33258 staining based confocal microscopic analysis; assay type: functional; summary of the method: as §1
[4] = Cell cycle arrest in human MGC803 cells assessed as accumulation at S phase at 20 uM after 24 hrs by propidium iodide staining based flow cytometry (reference value: 21.32%); assay type: functional; conditions: MGC-803
MGC-803 [5] = assay: Induction of apoptosis in human MGC803 cells assessed as activation of Bax protein expression at 5 to 20 uM after 24 hrs by Western blot method; assay type: functional, cell-based
Summary of the method: (§2)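 Cells given 0, 5, 10, 20 µM for 24 h, lysed 30 min in RIPA buffer (50 mM Tris-HCl pH 7.5, 150 mM NaCl, detergents) with protease inhibitors. Cleared lysate protein measured by BCA, resolved by SDS-PAGE, moved to nitrocellulose. Membranes blocked in 5% milk, probed with primary antibodies overnight at 4 °C, then secondary (1:5000) 2 h. ECL detection.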

[6] = Cell cycle arrest in human MGC803 cells assessed as accumulation at G0/G1 phase at 20 uM after 24 hrs by propidium iodide staining based flow cytometry (reference value: 54.77%); assay type: functional; conditions: MGC-803
[7] = Cytotoxicity against human GES-1 cells assessed as growth inhibition after 72 hrs by CCK8 assay; assay type: toxicity, cell-based, GES1; conditions: human, GES-1 cells
Summary of the method: (§3)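 Exponentially growing cells were trypsinized and seeded at 2 × 10^4 cells/mL (100 µL/well). After 24 h, medium was replaced with compound at 0.5–256 µM (twofold steps). Plates were incubated 72 h at 37 °C, 5% CO2, then with CCK-8 for 4 h. A450 was read. Three independent runs; IC50 given as mean and SD.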

MGC-803 [8] = assay: Induction of apoptosis in human MGC803 cells assessed as increase in caspase-6 protein expression at 5 to 20 uM after 24 hrs by Western blot method; assay type: functional, cell-based; summary of the method: as §2
[9] = Cytotoxicity against human HL-7702 cells assessed as growth inhibition after 72 hrs by CCK8 assay; assay type: toxicity, cell-based, L02; conditions: human, HL-7702 cells; summary of the method: as §3
MGC-803 [10] = assay: Induction of ROS generation in human MGC803 cells at 5 uM after 24 hrs by DCFH-DA staining based flow cytometry (reference value: 2.84%); assay type: functional
Summary of the method: (§4)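 MGC-803 cells exposed to 0, 5, 10, 20 µM for 24 h, collected, then loaded with DCFH-DA (10 µM) for 30 min at 37 °C. Washed three times in serum-free medium; DCF green fluorescence quantified by flow cytometry as percent fluorescent cells.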

MGC-803 [11] = assay: Induction of apoptosis in human MGC803 cells assessed as early apoptotic cells at 5 uM after 24 hrs by Annexin-V FITC/propidium iodide staining based flow cytometry (reference value: 0.9 +/- 0.3%); assay type: functional
[12] = Cytotoxicity against human SW780 cells assessed as growth inhibition after 72 hrs by CCK8 assay; assay type: functional, cell-based; conditions: Homo sapiens, SW780, 72 h; read-out: IC50; summary of the method: as §3
MGC-803 [13] = assay: Induction of apoptosis in human MGC803 cells assessed as late apoptotic cells at 10 uM after 24 hrs by Annexin-V FITC/propidium iodide staining based flow cytometry (reference value: 0.4 +/- 0.5%); assay type: functional
MGC-803 [14] = assay: Induction of ROS generation in human MGC803 cells after 24 hrs by DCFH-DA staining based flow cytometry; assay type: functional, cell-based; summary of the method: as §4
MGC-803 [15] = assay: Induction of morphological changes in human MGC803 cells assessed as nuclear fragmentation at 5 to 20 uM after 24 hrs by Hoechst 33258 staining based confocal microscopic analysis; assay type: functional, cell-based; summary of the method: as §1
[16] = Cell cycle arrest in human MGC803 cells assessed as accumulation at G2/M phase at 20 uM after 24 hrs by propidium iodide staining based flow cytometry (reference value: 20.66%); assay type: functional; conditions: MGC-803
MGC-803 [17] = assay: Anti-migratory activity against human MGC803 cells after 24 hrs by Hoechst 33258 staining based transwell assay; assay type: functional, cell-based
Summary of the method: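 MGC-803 cells, 10,000 per upper chamber in 100 µL medium with 1% FBS plus compound (0, 2, 4, 8 µM). Lower chamber held medium with 20% FBS as chemoattractant. After 24 h, chambers PBS-washed, cells stained with Hoechst 33258 (10 µg/mL), migrated cells counted by high content screening.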

MGC-803 [18] = assay: Induction of apoptosis in human MGC803 cells assessed as early apoptotic cells at 10 uM after 24 hrs by Annexin-V FITC/propidium iodide staining based flow cytometry (reference value: 0.9 +/- 0.3%); assay type: functional
MGC-803 [19] = assay: Induction of apoptosis in human MGC803 cells assessed as increase in caspase-7 protein expression at 5 to 20 uM after 24 hrs by Western blot method; assay type: functional, cell-based; summary of the method: as §2
MGC-803 [20] = assay: Induction of apoptosis in human MGC803 cells assessed as late apoptotic cells at 20 uM after 24 hrs by Annexin-V FITC/propidium iodide staining based flow cytometry (reference value: 0.4 +/- 0.5%); assay type: functional
MGC-803 [21] = assay: Induction of morphological changes in human MGC803 cells assessed as chromatin condensation at 5 to 20 uM after 24 hrs by Hoechst 33258 staining based confocal microscopic analysis; assay type: functional, cell-based; summary of the method: as §1
MGC-803 [22] = assay: Induction of apoptosis in human MGC803 cells assessed as increase in caspase-9 cleavage at 5 to 20 uM after 24 hrs by Western blot method; assay type: functional, cell-based; summary of the method: as §2
MGC-803 [23] = assay: Induction of ROS generation in human MGC803 cells at 10 uM after 24 hrs by DCFH-DA staining based flow cytometry (reference value: 2.84%); assay type: functional; summary of the method: as §4
MGC-803 [24] = assay: Induction of apoptosis in human MGC803 cells assessed as increase in caspase-3 protein expression at 5 to 20 uM after 24 hrs by Western blot method; assay type: functional, cell-based; summary of the method: as §2
MGC-803 [25] = assay: Induction of apoptosis in human MGC803 cells assessed as early apoptotic cells at 20 uM after 24 hrs by Annexin-V FITC/propidium iodide staining based flow cytometry (reference value: 0.9 +/- 0.3%); assay type: functional
[26] = Cytotoxicity against human MCF7 cells assessed as growth inhibition after 72 hrs by CCK8 assay; assay type: functional, cell-based; conditions: Homo sapiens, MCF7, 72 h; read-out: IC50; summary of the method: as §3
[27] = Cell cycle arrest in human MGC803 cells assessed as accumulation at G2/M phase at 5 uM after 24 hrs by propidium iodide staining based flow cytometry (reference value: 20.66%); assay type: functional; conditions: MGC-803
MGC-803 [28] = assay: Induction of ROS generation in human MGC803 cells at 20 uM after 24 hrs by DCFH-DA staining based flow cytometry (reference value: 2.84%); assay type: functional; summary of the method: as §4
MGC-803 [29] = assay: Inhibition of LSD1 expression in human MGC803 cells after 24 hrs by Western blot method; assay type: functional, cell-based; summary of the method: as §2
[30] = Cytotoxicity against human TE1 cells assessed as growth inhibition after 72 hrs by CCK8 assay; assay type: functional, cell-based, TE-1; conditions: Homo sapiens, TE-1, 72 h; read-out: IC50; summary of the method: as §3
MGC-803 [31] = assay: Induction of apoptosis in human MGC803 cells assessed as increase in PARP cleavage at 5 to 20 uM after 24 hrs by Western blot method; assay type: functional, cell-based; summary of the method: as §2
MGC-803 [32] = assay: Induction of apoptosis in human MGC803 cells assessed as inhibition of Mcl1 protein expression at 5 to 20 uM after 24 hrs by Western blot method; assay type: functional, cell-based; summary of the method: as §2
MGC-803 [33] = assay: Induction of apoptosis in human MGC803 cells assessed as inhibition of Bcl2 protein expression at 5 to 20 uM after 24 hrs by Western blot method; assay type: functional, cell-based; summary of the method: as §2
MGC-803 [34] = assay: Induction of apoptosis in human MGC803 cells after 24 hrs by Annexin-V FITC/propidium iodide staining based flow cytometry; assay type: functional, cell-based
[35] = Cell cycle arrest in human MGC803 cells assessed as accumulation at G2/M phase at 10 uM after 24 hrs by propidium iodide staining based flow cytometry (reference value: 20.66%); assay type: functional; conditions: MGC-803
[36] = Cell cycle arrest in human MGC803 cells assessed as accumulation at S phase at 5 uM after 24 hrs by propidium iodide staining based flow cytometry (reference value: 21.32%); assay type: functional; conditions: MGC-803
[37] = Cell cycle arrest in human MGC803 cells assessed as accumulation at S phase at 10 uM after 24 hrs by propidium iodide staining based flow cytometry (reference value: 21.32%); assay type: functional; conditions: MGC-803
MGC-803 [38] = assay: Induction of morphological changes in human MGC803 cells assessed as nuclear condensation at 5 to 20 uM after 24 hrs by Hoechst 33258 staining based confocal microscopic analysis; assay type: functional, cell-based; summary of the method: as §1
[39] = Cell cycle arrest in human MGC803 cells assessed as accumulation at G2/M phase after 24 hrs by propidium iodide staining based flow cytometry; assay type: functional; conditions: MGC-803
[40] = Cell cycle arrest in human MGC803 cells assessed as accumulation at G0/G1 phase at 10 uM after 24 hrs by propidium iodide staining based flow cytometry (reference value: 54.77%); assay type: functional; conditions: MGC-803
[41] = Cytotoxicity against human MGC803 cells assessed as growth inhibition after 72 hrs by CCK8 assay; assay type: functional, cell-based, MGC-803; conditions: Homo sapiens, MGC-803, 72 h; read-out: IC50; summary of the method: as §3
MGC-803 [42] = assay: Induction of apoptosis in human MGC803 cells assessed as late apoptotic cells at 5 uM after 24 hrs by Annexin-V FITC/propidium iodide staining based flow cytometry (reference value: 0.4 +/- 0.5%); assay type: functional
MGC-803 [43] = assay: Induction of apoptosis in human MGC803 cells assessed as increase in caspase-8 cleavage at 5 to 20 uM after 24 hrs by Western blot method; assay type: functional, cell-based; summary of the method: as §2

With O=C(Cn1cc(CN2C(=O)C(=O)c3c(Cl)ccc(Cl)c32)nn1)OC1CCCCC1 the Activity [1] was 48.7%, the Activity (MGC-803 [2]) was “Active” and the Activity (MGC-803 [3]) was “Active”. The Activity [4] was 23.5%, the Activity (MGC-803 [5]) was “Active” and the Activity [6] was 34.8%. For the same compound, the IC50 at 72 h [7] was 36 µM, the Activity (MGC-803 [8]) was “Active” and the IC50 at 72 h [9] was 40.3 µM. The Activity (MGC-803 [10]) was 6.04%, the Activity (MGC-803 [11]) was 7.8% and the IC50 [12] was 25.2 µM. For the same compound, the Activity (MGC-803 [13]) was 5.7%, the Activity (MGC-803 [14]) was “Dose-dependent effect” and the Activity (MGC-803 [15]) was “Active”. For the same compound, the Activity [16] was 32.3%, the Activity (MGC-803 [17]) was “Dose-dependent effect” and the Activity (MGC-803 [18]) was 10.3%. For the same compound, the Activity (MGC-803 [19]) was “Active”, the Activity (MGC-803 [20]) was 4.5% and the Activity (MGC-803 [21]) was “Active”. The Activity (MGC-803 [22]) was “Active”, the Activity (MGC-803 [23]) was 10.3% and the Activity (MGC-803 [24]) was “Active”. For the same compound, the Activity (MGC-803 [25]) was 18%, the IC50 [26] was 18.9 µM and the Activity [27] was 24.1%. The Activity (MGC-803 [28]) was 19.3%, the inhibition (MGC-803 [29]) was “Dose-dependent effect” and the IC50 [30] was 14.2 µM. The Activity (MGC-803 [31]) was “Active”, the inhibition (MGC-803 [32]) was “Active” and the inhibition (MGC-803 [33]) was “Active”. The Activity (MGC-803 [34]) was “Dose-dependent effect”, the Activity [35] was 28.7% and the Activity [36] was 21.5%. The Activity [37] was 24%, the Activity (MGC-803 [38]) was “Active” and the Activity [39] was “Dose-dependent effect”. It also gave an Activity [40] of 40.3%, an IC50 [41] of 9.78 µM and an Activity (MGC-803 [42]) of 5%. The Activity (MGC-803 [43]) was “Active”.

For O=C1C(=O)N(Cc2cn(CC(=O)N3CCCC3)nn2)c2c(Cl)ccc(Cl)c21, the IC50 at 72 h [7] was 88.7 µM, the IC50 at 72 h [9] was over 128 µM and the IC50 [12] was 48.2 µM. For the same compound, the IC50 [26] was 62.4 µM, the IC50 [30] was 51.6 µM and the IC50 [41] was 14.8 µM.
